# A selection: hits, their analogues and other compounds. The true share with any hit is near 5.7%.
# Mdm2-MdmX inh = inhibitors of human Mdm2-MdmX association, primary screen, cell-based, luminescence, split luciferase, SaOS-2, uHTS; Protein Mdm4 (Homo sapiens) + E3 ubiquitin-protein ligase Mdm2 (Homo sapiens), …; SaOS-2 split-luciferase Mdm2/MdmX complementation; inhibition, % at 8 µM; 330,000 tested, 3% active; AID 485346, 2010;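 active means inhibition of at least 50% at 8 µM in the primary screen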
# Target sequence (O15151 whole entry, looked up): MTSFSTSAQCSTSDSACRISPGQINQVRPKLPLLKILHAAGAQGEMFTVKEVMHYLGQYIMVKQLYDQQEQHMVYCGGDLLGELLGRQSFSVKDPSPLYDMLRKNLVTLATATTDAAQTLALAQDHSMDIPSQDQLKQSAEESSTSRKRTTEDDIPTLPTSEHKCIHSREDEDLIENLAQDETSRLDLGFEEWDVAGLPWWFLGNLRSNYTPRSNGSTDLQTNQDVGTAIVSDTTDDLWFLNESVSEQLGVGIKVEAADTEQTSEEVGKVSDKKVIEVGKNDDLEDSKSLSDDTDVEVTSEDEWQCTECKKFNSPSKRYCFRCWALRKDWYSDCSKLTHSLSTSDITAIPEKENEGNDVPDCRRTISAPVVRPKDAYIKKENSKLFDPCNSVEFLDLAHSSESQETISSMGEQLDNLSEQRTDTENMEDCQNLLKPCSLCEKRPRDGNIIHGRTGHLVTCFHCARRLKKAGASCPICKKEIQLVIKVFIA
# Target sequence (Q00987 whole entry, looked up): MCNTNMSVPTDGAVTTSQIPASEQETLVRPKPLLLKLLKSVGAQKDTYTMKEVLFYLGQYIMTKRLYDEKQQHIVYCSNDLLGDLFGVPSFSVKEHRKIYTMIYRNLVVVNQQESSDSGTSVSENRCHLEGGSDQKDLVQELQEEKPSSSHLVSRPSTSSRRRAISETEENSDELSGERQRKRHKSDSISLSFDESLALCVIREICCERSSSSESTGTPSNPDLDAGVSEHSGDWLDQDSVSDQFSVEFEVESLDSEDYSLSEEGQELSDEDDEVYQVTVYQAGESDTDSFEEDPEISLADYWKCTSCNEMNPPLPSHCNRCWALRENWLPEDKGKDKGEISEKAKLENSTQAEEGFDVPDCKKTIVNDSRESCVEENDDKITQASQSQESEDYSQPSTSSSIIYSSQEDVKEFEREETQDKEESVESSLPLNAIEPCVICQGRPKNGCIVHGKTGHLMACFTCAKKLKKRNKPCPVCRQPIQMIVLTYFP
# T cruzi inh = inhibitors of intracellular T. cruzi growth, primary screen, luminescence, NIH3T3 host cells | T. cruzi beta-gal in NIH3T3, 90 h | inhibition, % (test concentration not listed) | 300,000 tested, 1.4% active | AID 1885, 2009;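 active means mean inhibition across valid replicates above about 55%, limit read from the data; inconclusive means mean below that limit but half or more replicates reach it; inactive means mean below it, under half of replicates reach it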;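 further: signal also drops with host cell toxicity which is not excluded here; higher percent means less beta-gal luminescence so fewer parasites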
#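 Assay system: NIH/3T3 host cells with β-galactosidase reporter T. cruzi; input: 5,000 host fibroblasts per well; compound: single 50 nL compound addition per well in DMSO; timing: ≥90 h infection period, 3 h prior cell attachment; measured by: GalScreen β-gal luminescence, detergent lysis, 60 min; evaluation: percent inhibition of parasite-derived β-gal signal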
# Beta apoptosis = inhibitors of cytokine-induced beta cell apoptosis, primary screen, luminescence. INS-1E cytokine-induced death, ATP luminescence, 48 h; percent of positive-control rescue, neutral wells zero. protection from apoptosis, % (test concentration not listed). 300,000 tested, 0.8% active;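 active means Every replicate reaches about 75%, or at least half do and their mean reaches it too, limit read from the data; inconclusive means At least half of replicates reach the limit but their mean does not; inactive means Under half of replicates reach the limit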;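 further: higher means more ATP so stronger rescue from cytokine killing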
# SKKanGAS inh = S. pyogenes SKKanGAS growth inhibitors in kanamycin, primary screen, streptokinase expression inhibitor project, SKKanGAS strain, BacTiter-Glo luminescence | 6 h | inhibition, % at 7.5 µM | 300,000 tested, 1.3% active | AID 1662, 2009;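 active means mean replicate score, as percent of positive control median, at least 50; inconclusive means mean below 50 but one replicate at or above 50; inactive means mean and every replicate below 50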;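 further: strain carries kanamycin resistance gene driven by streptokinase promoter and grows in 40 µg/ml kanamycin; loss of luminescence reflects streptokinase promoter inhibition or plain growth inhibition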
# Calb FLC = C. albicans growth inhibition with fluconazole, primary screen, CaCi-2 strain, Alamar Blue fluorescence; C. albicans CaCi-2 (fluconazole-resistant clinical isolate) + fluconazole, 48 h; growth inhibition, % (test concentration not listed); 300,000 tested, 0.57% active;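 active means growth inhibition above about 58% in most replicates, limit read from the data, passing the limit was not always enough; inconclusive means exactly half the replicates above a set limit; inactive means most replicates below a set limit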;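 further: all wells also contain fluconazole at 8 µg/ml as a sub-toxic cotreatment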
# CSC inhib = cancer stem cell viability inhibitors, primary screen, luminescence | inhibition, % at 7.5 µM | cancer stem cell-like cells viability | 300,000 tested, 1.1% active; in the data active means inhibition above about 75%; inconclusive means no clear call, values can overlap the other calls; tested in HMLE shEcad cells
# Mdm2-MdmX conf = Mdm2-MdmX complex disruptors, retested hits, confirmation, luminescence, single concentration. shares compounds with Mdm2-MdmX inh. inhibition, % at 8 µM. Mdm2-MdmX binding, luminescent assay. AID 489028, 2010. 10,000 tested, 55% active; in the data active means inhibition above about 40%
# FLuc counter = full-length luciferase signal inhibition, confirmation, counter-screen for Mdm2/MdmX interaction inhibitor project, cell-based, single concentration, SaOS-2; shares compounds with Mdm2-MdmX inh; SaOS-2 full-length luciferase counterscreen, luminescence; inhibition, % at 8 µM; 6,200 tested, 77% active;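 active means mean inhibition at 8 µM reaching about 37%, which flags the compound as non-specific, limit read from the data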;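 further: p53-null SaOS-2 cells with luciferase driven by a doxycycline-inducible promoter; compound on cells about two nights before reading with doxycycline added after day one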
# Hits are given with their value; – = inactive; ? = inconclusive; · = not tested or not shown.
SMILES,Mdm2-MdmX inh,T cruzi inh,Beta apoptosis,SKKanGAS inh,Calb FLC,CSC inhib,Mdm2-MdmX conf,FLuc counter
Cc1noc(C)c1C(=O)OCC(=O)Nc1ncc(Cl)c(C)c1Cl,–,·,–,·,·,–,·,·
CCOC(=O)c1sc2nc(CSc3ccccc3)nc(N3CCCN(C)CC3)c2c1C,74.2,?,–,–,–,–,43.5,63.3
N=c1c(-c2nc3ccccc3[nH]2)cc(C(=O)c2cccs2)nn1-c1ccc(Cl)cc1,62.8,–,–,–,–,–,–,·
O=C(CSc1nc2c(sc3ccccc32)c(=O)n1CCCN1CCOCC1)NCC1CCCO1 (stereo not drawn),–,–,–,–,–,–,·,·
S=C(Nc1cccc(Cl)c1Cl)NC1CCN(Cc2ccccc2)CC1,–,·,–,·,–,–,·,·
Cc1ccc(C)c(OC(=O)C2CSC3(C)CCC(=O)N23)c1C (stereo not drawn),–,·,–,·,·,·,·,·
CCSc1nnc(NC(=O)NC(CC)(C(F)(F)F)C(F)(F)F)s1,90,–,–,–,–,99,–,64
O=C(/C=C/c1cccc(Cl)c1)Nc1ncccn1,–,–,–,–,–,–,·,·
NC(N)=NN=C1CCCCCCCCCCC1,60,–,–,–,–,–,43,58
CNC(=S)N/N=C/c1c(C)c(C(=O)c2ccc(F)cc2)n2ccccc12,–,–,–,–,–,–,·,·
N#Cc1ccc(NC(=O)Nc2ccc(Oc3ccc(NC(=O)Nc4ccc(C#N)cc4)cc3)cc2)cc1,60,61,–,–,–,–,74,–
Cc1ccccc1CS(=O)(=O)c1nnc([C@H](CC(C)C)NC(=O)OC(C)(C)C)o1,75,–,–,–,–,·,79,–
CC(C)CNc1nc(N)c([N+](=O)[O-])c(N2CCCCCC2)n1,–,–,–,–,–,–,·,·
COc1ccc(C(=O)O/N=C(\N)c2cccc(C)c2)cc1OC,96,–,–,–,–,–,50,137
CCC(=O)N1CCN(c2ccccc2NC(=S)NC(=O)c2ccco2)CC1,–,–,–,–,–,–,·,·
CN(C)c1ccc(-c2cc(O)c3ncccc3c2)cc1,92,·,88,·,·,115,84,50
Cc1ccc2nc(Nc3nc(CSc4nnnn4-c4ccccc4)cc(=O)[nH]3)nc(C)c2c1,–,–,–,–,–,·,·,·
Cc1ccc(S(=O)(=O)Nc2cccc3ncccc23)s1,100.6,–,–,71.0,–,–,–,·
CC(=O)O[C@@]12CO[C@@H]1C[C@H](O)[C@@]1(C)C(=O)[C@H](O)C3=C(C)[C@@H](OC(=O)[C@H](O)[C@@H](NC(=O)OC(C)(C)C)c4ccccc4)C[C@](O)([C@@H](OC(=O)c4ccccc4)[C@H]21)C3(C)C,55.8,56.0,·,–,–,–,62.0,52.6
O=C1c2ccccc2C(=O)C1c1nccc2ccccc12,67,–,–,–,–,–,–,·
Cn1c(N2CCOCC2)c(/C=N/OC(=O)c2cccnc2Cl)c2ccccc21,·,–,·,–,–,·,·,·
Cc1cccc(/C=N/NC(=O)c2cc(Br)ccc2OCc2ccccc2)n1,–,–,·,–,–,–,·,·
Cc1c(C)n(CCc2ccccc2)c2ncnc(NCCO)c12,–,–,–,–,–,–,·,·
Cc1cc(C)c2c(c1)/C(=N/Nc1ccc(S(N)(=O)=O)cc1[N+](=O)[O-])CCC2,–,–,–,–,–,–,·,·
Cc1cnc(NC(=O)Nc2ccc(OCc3ccccc3)cc2)c(Br)c1,–,–,–,–,–,–,·,·
SMILES,Mdm2-MdmX inh,T cruzi inh,Beta apoptosis,SKKanGAS inh,Calb FLC,CSC inhib,Mdm2-MdmX conf,FLuc counter
COc1ccccc1NC(=O)Nc1nc(CC(=O)Nc2ccc(OC)c(OC)c2)cs1,–,–,–,–,–,–,·,·
CNC(=O)c1ccc(NC(=O)C2CCN(c3ncnc4sc(C)c(C)c34)CC2)cc1,62,–,–,–,–,–,60,58
CCN1C(=O)c2cccc3c(Cl)ccc(c23)C1=O,–,–,–,–,–,–,·,·
Cc1nc(SCC(=O)Nc2ccc(F)cc2)c(C#N)c(C)c1CC(=O)c1ccc(Br)cc1,97,–,–,–,–,–,76,80
O=C(CNC(=O)c1ccco1)N=Nc1c(O)n(CCc2ccccc2)c2ccccc12,62,–,–,–,–,–,56,106
CCOC(=O)c1cccc(Nc2nc(-c3cccnc3)nc3ccccc23)c1,70,–,–,–,–,92,–,·
O=C(COC(=O)c1ccccc1C(=O)c1ccc(Cl)c([N+](=O)[O-])c1)NC1CC1,100,63,–,–,–,–,96,52
Cc1csc2nc(COC(=O)c3ccc(Cl)c([N+](=O)[O-])c3)cc(=O)n12,89,·,–,·,·,–,–,·
CC1=CC(C)(C)Nc2ccc(OC(=O)CN3C(=O)CCC3=O)cc21,55.4,55.9,·,–,–,·,–,·
O=C1N=C2SCCN2/C1=C\c1ccc(Cl)cc1,52,–,–,–,–,–,–,·
Oc1ccc(N=Nc2ccc(Br)cc2)c(O)c1,82,60,–,–,–,92,41,98
OC(CNCC1CCCO1)COc1ccc(OCC(O)CNCC2CCCO2)cc1 (stereo not drawn),–,–,–,–,–,–,·,·
C1CCC(C(CC2CCCCN2)C2CCCCC2)CC1 (stereo not drawn),100,56,90,–,·,99,99,–
O=C1/C(=C\c2cc(Br)cc(Br)c2O)SC(=S)N1Cc1ccccc1,91,–,–,79,–,78,79,37
N#Cc1ccc(-c2cn3c(n2)SCC3)cc1,·,–,–,–,–,–,·,·
O=[N+]([O-])c1ccc(O)c(-c2nc(-c3ccccc3)c(-c3cccs3)[nH]2)c1,85,–,–,102,–,100,89,49
COc1cc(NC(=O)CNc2cccc(S(=O)(=O)N3CCOCC3)c2)cc(OC)c1,–,·,·,·,·,·,·,·
Cc1ccc(NC(=O)c2ccccc2NS(=O)(=O)c2ccc(F)cc2)cc1S(=O)(=O)N1CCCCC1,89.4,–,–,60.2,–,–,91.2,–
CCSc1nnc(NC(=O)NC(C)(C(F)(F)F)C(F)(F)F)s1,–,–,–,–,?,–,·,·
CCN1C(=O)[C@H]2[C@@H](c3ccc(-c4ccc(Cl)c(Cl)c4)c(OC)c3)N[C@@](Cc3ccccc3)(C(=O)OC)[C@H]2C1=O,62,–,–,–,–,–,47,46
COc1cccc(OCc2cc(C(=O)N3CCN(c4ccccc4OC)CC3)no2)c1,–,–,–,–,–,–,·,·
Cc1cnc(NC(=O)CCNC(=O)c2ccccc2Cl)s1,–,–,–,–,–,–,·,·
Cc1ccc(CNC(=O)C(c2ccccc2)c2ccccc2)cc1,–,–,–,–,–,–,·,·
N/C(=N\OC(=O)c1ccc(Cl)c([N+](=O)[O-])c1)c1ccccc1,65,–,–,–,–,–,–,·
O=S(=O)(NCc1nnc2ccccn12)c1ccc(F)cc1,–,·,·,·,·,·,·,·

# Source: PubChem (several laboratories)
